Results published in ChEMBL document CHEMBL1681647, “Targeting bacterial biofilms: design of a terpenoid-like library as non-toxic anti-biofilm compounds” (Bioorg Med Chem Lett, 2011).
Activity calls are given as the source filed them. The calls are words filed in the database; no cut-off is given here.

tested on: Pseudoalteromonas sp. D41; assay: Antibiofilm activity in Pseudoalteromonas sp. D41 assessed as bacterial adhesion at 500 uM after 15 mins using DAPI staining by micro-plate fluorescence reader; assay type: functional; details: in the assay text read “15 h” for “15 mins”
How it was run: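 Single-concentration screen at 500 in triplicate. D41 was grown in VNSS at 20 °C to stationary phase, then resuspended in artificial sea water at OD600 0.2–0.4. Incubation was 15 h at 20 °C with an ASW adhesion control. Wells were NaCl-washed and fixed in 2% formaldehyde for 90 min at 4 °C, then DAPI-stained. Fluorescence of the ethanol-solubilized dye was read at 380 nm excitation and 495 nm emission.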

Compared with `COc1ccc(-c2cn(C/C=C(\C)CC/C=C(\C)CCC=C(C)C)nn2)cc1`, `COc1ccc(-c2cn(C/C=C(\C)CCC=C(C)C)nn2)cc1` is lower in Activity: 46% for the first, 3% for the second.

`COc1ccccc1-c1cn(C/C=C(\C)CCC=C(C)C)nn1` and `COc1cccc(-c2cn(C/C=C(\C)CCC=C(C)C)nn2)c1` are the same in Activity: 90% for the first, 90% for the second.

First: CC(C)=CCC/C(C)=C/CC/C(C)=C/COCc1cn(-c2ccc(O)cc2)nn1
Second: COc1ccc(-n2cc(COC/C=C(\C)CC/C=C(\C)CCC=C(C)C)nn2)cc1
The Activity of the first is higher: 73% for the first, 24% for the second.

First: CC(C)=CCC/C(C)=C/COCc1cn(-c2cccc(C(=O)O)c2)nn1
Second: CC(C)=CCC/C(C)=C/COCc1cn(-c2cccc(O)c2)nn1
The Activity of the first is lower: 32% for the first, 55% for the second.

Going from `COc1ccccc1-n1cc(COC/C=C(\C)CC/C=C(\C)CCC=C(C)C)nn1` to `COc1ccccc1-n1cc(COC/C=C(\C)CCC=C(C)C)nn1`, the Activity falls from 35% to 29%.

Going from `COc1cc(-n2cc(COC/C=C(\C)CC/C=C(\C)CCC=C(C)C)nn2)cc(OC)c1OC` to `COc1cc(-n2cc(COC/C=C(\C)CCC=C(C)C)nn2)cc(OC)c1OC`, the Activity falls from 50% to 36%.

Going from `COc1ccc(-n2cc(COC/C=C(\C)CCC=C(C)C)nn2)cc1` to `COc1cccc(-n2cc(COC/C=C(\C)CCC=C(C)C)nn2)c1`, the Activity falls from 20% to 19%.

First: CC(C)=CCC/C(C)=C/COCc1cn(-c2ccc(C(=O)O)cc2)nn1
Second: COc1cc(OC)cc(-n2cc(COC/C=C(\C)CCC=C(C)C)nn2)c1
The Activity of the first is lower: 39% for the first, 76% for the second.

First: CC(C)=CCC/C(C)=C/CC/C(C)=C/Cn1cc(-c2cccc(O)c2)nn1
Second: CC(C)=CCC/C(C)=C/Cn1cc(-c2cccc(O)c2)nn1
The Activity of the first is higher: 34% for the first, 30% for the second.

First: CC(C)=CC(=O)C/C(C)=C/CC/C(C)=C/CC/C(C)=C/CO [ELEGANOLONE]
Second: CC(C)=C[C@@H](O)C/C(C)=C/CC/C(C)=C/CC/C(C)=C/CO [ELEGANEDIOL]
The Activity of the first is higher: 17% for the first, 14% for the second.

Compared with `COc1cc(OC)cc(-c2cn(C/C=C(\C)CC/C=C(\C)CCC=C(C)C)nn2)c1`, `COc1cc(OC)cc(-c2cn(C/C=C(\C)CCC=C(C)C)nn2)c1` is higher in Activity: 0% for the first, 90% for the second.

Going from `COc1cc(OC)cc(-n2cc(COC/C=C(\C)CC/C=C(\C)CCC=C(C)C)nn2)c1` to `COc1cccc(-n2cc(COC/C=C(\C)CC/C=C(\C)CCC=C(C)C)nn2)c1`, the Activity falls from 76% to 25%.

In the case of `CC(C)=CCC/C(C)=C/CC/C(C)=C/COCc1cn(-c2ccc(C(=O)O)cc2)nn1`, the Activity is reported as >90%.
With `CC(C)=CCC/C(C)=C/CC/C(C)=C/COCc1cn(-c2cccc(C(=O)O)c2)nn1` the Activity was >90%.
In the case of `CC(C)=CCC/C(C)=C/CC/C(C)=C/COCc1cn(-c2cccc(O)c2)nn1`, the Activity is reported as >90%.
In the case of `CC(C)=CCC/C(C)=C/COCc1cn(-c2ccc(O)cc2)nn1`, the Activity is reported as >90%.

tested on: Pseudoalteromonas sp. D41; assay: Antibacterial activity against Pseudoalteromonas sp. D41 assessed as inhibition of bacterial growth up to 100 uM; assay type: functional; details: not given
How it was run: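 Growth assay with D41 grown in VNSS at 20 °C, shaken at 120 rpm and sampled in exponential phase, then subcultured at OD600 0.1. Compound was added at concentrations from 1 to 100 in triplicate, with a growth control and a solvent (DMSO or methanol) control. Plates were shaken at 120 rpm at 20 °C and OD600 was read hourly.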

`CC(C)=CCC/C(C)=C/COCc1cn(-c2cccc(C(=O)O)c2)nn1` was tested, and the inhibition was “inactive”.
`COc1cccc(-n2cc(COC/C=C(\C)CCC=C(C)C)nn2)c1` was tested, and the inhibition was “inactive”.

tested on: Pseudoalteromonas sp. D41; assay: Antibiofilm activity in Pseudoalteromonas sp. D41 assessed as bacterial adhesion after 15 h using DAPI staining by micro-plate fluorescence reader; details: Pseudoalteromonas sp. D41, 15 h

`CC(C)=CCC/C(C)=C/COCc1cn(-c2cccc(C(=O)O)c2)nn1` and `COc1cccc(-n2cc(COC/C=C(\C)CCC=C(C)C)nn2)c1` are within 1.5-fold of each other in EC50: 74 µM for the first, 103 µM for the second.

Compared with `COc1ccc(-n2cc(COC/C=C(\C)CCC=C(C)C)nn2)cc1`, `COc1ccc(-n2cc(COC/C=C(\C)CC/C=C(\C)CCC=C(C)C)nn2)cc1` is 2.4-fold lower in EC50: 276 µM for the first, 117 µM for the second. The second is the more potent here.

`CC(C)=CC(=O)C/C(C)=C/CC/C(C)=C/CC/C(C)=C/CO` [ELEGANOLONE] and `CC(C)=C[C@@H](O)C/C(C)=C/CC/C(C)=C/CC/C(C)=C/CO` [ELEGANEDIOL] are within 1.5-fold of each other in EC50: 174 µM for the first, 224 µM for the second.

Going from `COc1cc(OC)cc(-c2cn(C/C=C(\C)CC/C=C(\C)CCC=C(C)C)nn2)c1` to `COc1cccc(-n2cc(COC/C=C(\C)CC/C=C(\C)CCC=C(C)C)nn2)c1`, the EC50 rises from 71 µM to 198 µM (2.8-fold). The first is the more potent here.

Work on `COc1ccccc1-n1cc(COC/C=C(\C)CCC=C(C)C)nn1` yielded an EC50 of 166 µM.

tested on: Pseudoalteromonas sp. D41; assay: Antibiofilm activity in Pseudoalteromonas sp. D41 assessed as bacterial adhesion at 500 uM after 15 h using DAPI staining by micro-plate fluorescence reader; details: not given

`COc1cccc(-c2cn(C/C=C(\C)CC/C=C(\C)CCC=C(C)C)nn2)c1` gave an Activity of 15%.
